Source: the RNAGym collection of RNA variant scans (doi:10.1126/science.aae0568)
This sample holds only a part of the variants without activity.

B1: tRNA (parent)
chain: GUUCCGUUGGCGUAAUGGUAACGCGUCUCCCUCCUAAGGAGAAGACUGCGGGUUCGAGUCCCGUACGGAACG

Variants of: B1
Assay: yeast fitness relative to wild type (ratio to wild type); higher = fitter; tRNA-Arg(CCU), competitive growth, 37 C, YPD
How it was run: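 Variants of the tRNA-Arg(CCU) gene were chemically synthesised with a 3% per-site mutation rate across 69 sites and placed at the native genomic locus in Saccharomyces cerevisiae. Six parallel replicates of the pooled strains were competed in YPD at 37°C for 24 hours, and gene amplicons from the start and end populations were read by 100-nucleotide paired-end sequencing. Darwinian fitness relative to wild type was derived from changes in genotype frequencies. Genotypes required ≥ 100 starting reads, and estimates < 0.5 were set to 0.5.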

Row | Variant | yeast fitness
1 | G63A A65U | 0.945
2 | G63A A69C | 0.941
3 | G63A A69G | 0.878
4 | G63A A70C | 0.973
5 | G63A A70U | 0.816
6 | G63A C66A | 0.72
7 | G63A C66G A69G | ≤ 0.5
8 | G63A G67A | 0.693
9 | G63C A65C C66A | ≤ 0.5
10 | G63U A69U | 0.83
11 | U64A | 0.972
12 | U64A A69U | 0.834
13 | U64C | 0.985
14 | U64C A70C | 0.967
15 | U64G | 0.993
16 | A65C A70C | 1.03
17 | A65C G68C | 0.778
18 | A65G A69C | 0.984

Row | Variant | yeast fitness
19 | A65G C66A | 0.716
20 | A65G C66U | 0.993
21 | A65U A70G | 1.05
22 | A65U C66U | 0.818
23 | A65U G67C | 0.64
24 | C66A G68A | 0.695
25 | C66G G67C | 0.733
26 | C66G G67U | 0.63
27 | C66U A70U | 0.923
28 | G67A | 0.951
29 | G67A G68C | 0.819
30 | G67C | 0.986
31 | G67C G68U | 0.676
32 | G67U | 0.918
33 | G67U A69U | 0.887
34 | G67U G68C | 0.773
35 | G68U A69C | 0.817
